≈ marks a conversion by molar mass, not a printed value.
test system: Streptococcus pneumoniae; assay: Minimum inhibitory concentration against Streptococcus pneumonia ATCC 6301; format: functional

MIC [µg/mL] | SMILES
1.4 (≈ 3.42 µM) | O=C(Nc1ccccc1C(=O)O)c1ccc(-c2ccccc2)c(Oc2ccccc2)c1
0.7 (≈ 1.47 µM) | O=C(Nc1ccccc1C(=O)O)c1ccc(-c2ccc(C(F)(F)F)cc2)c(Oc2ccccc2)c1
1.4 (≈ 3.1 µM) | CC(C)c1cccc(-c2ccc(C(=O)Nc3ccccc3C(=O)O)cc2Oc2ccccc2)c1
2.8 (≈ 6.29 µM) | O=C(Nc1ccccc1C(=O)O)c1ccc(-c2ccc(F)cc2F)c(Oc2ccccc2)c1

SMILES | MIC [µg/mL]
CS(=O)(=O)c1ccc(-c2ccc(C(=O)Nc3ccccc3C(=O)O)cc2Oc2ccccc2)cc1 | 45 (≈ 92.3 µM)

test system: Streptococcus pyogenes; assay: Minimum inhibitory concentration against Streptococcus pyogenes NZ131; format: functional

MIC [µg/mL] | SMILES
2.8 (≈ 5.86 µM) | O=C(Nc1ccccc1C(=O)O)c1ccc(-c2ccc(C(F)(F)F)cc2)c(Oc2ccccc2)c1
2.8 (≈ 6.2 µM) | CC(C)c1cccc(-c2ccc(C(=O)Nc3ccccc3C(=O)O)cc2Oc2ccccc2)c1
2.8 (≈ 6.29 µM) | O=C(Nc1ccccc1C(=O)O)c1ccc(-c2ccc(F)cc2F)c(Oc2ccccc2)c1

SMILES | MIC [µg/mL]
CS(=O)(=O)c1ccc(-c2ccc(C(=O)Nc3ccccc3C(=O)O)cc2Oc2ccccc2)cc1 | 22 (≈ 45.1 µM)

test system: Neisseria meningitidis; assay: Minimum inhibitory concentration against Neisseria meningitides MC58 in presence of membrane permeablizing agent polymyxin B; format: functional

MIC [µg/mL] | SMILES
1.4 | O=C(Nc1ccccc1C(=O)O)c1ccc(-c2ccccc2)c(Oc2ccccc2)c1
1.4 | O=C(Nc1ccccc1C(=O)O)c1ccc(-c2ccc(C(F)(F)F)cc2)c(Oc2ccccc2)c1
1.4 | CC(C)c1cccc(-c2ccc(C(=O)Nc3ccccc3C(=O)O)cc2Oc2ccccc2)c1
0.36 | O=C(Nc1ccccc1C(=O)O)c1ccc(-c2ccc(F)cc2F)c(Oc2ccccc2)c1

SMILES | MIC [µg/mL]
CS(=O)(=O)c1ccc(-c2ccc(C(=O)Nc3ccccc3C(=O)O)cc2Oc2ccccc2)cc1 | 5.6

biological target: T1, Beta-ketoacyl-[acyl-carrier-protein] synthase III (Streptococcus pyogenes serotype M3 (strain ATCC BAA-595 / MGAS315), UniProt P0DB00); assay: Inhibitory concentration against Streptococcus pyogenes beta-Ketoacyl-acyl carrier protein synthase III
T1 sequence (P0DB00 whole entry): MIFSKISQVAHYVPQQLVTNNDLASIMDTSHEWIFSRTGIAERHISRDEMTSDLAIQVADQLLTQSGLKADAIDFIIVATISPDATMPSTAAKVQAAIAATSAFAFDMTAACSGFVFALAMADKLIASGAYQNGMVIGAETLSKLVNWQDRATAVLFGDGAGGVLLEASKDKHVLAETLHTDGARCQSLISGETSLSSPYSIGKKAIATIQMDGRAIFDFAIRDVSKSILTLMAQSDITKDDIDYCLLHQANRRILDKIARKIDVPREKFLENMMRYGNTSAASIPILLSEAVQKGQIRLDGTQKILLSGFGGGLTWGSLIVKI
In short: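 S. pyogenes FabH (10 nM, His-tagged or tagless, expressed in E. coli BL21(DE3)) was run in a coupled assay with 10 nM FabD, 12.5 µM holo-ACP, 100 mM sodium phosphate pH 7.0, 2 mM DTT and 1 mM MgCl₂. Malonyl-CoA was added for 1 min, then [³H]acetyl-CoA/acetyl-CoA with NADH and NADPH for 19 min. The reaction was stopped with cold TCA and the pellet read by scintillation. Inhibitor DMSO ≤2%.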

SMILES | IC50 [nM]
O=C(Nc1ccccc1C(=O)O)c1ccc(-c2ccccc2)c(Oc2ccccc2)c1 | 50
CS(=O)(=O)c1ccc(-c2ccc(C(=O)Nc3ccccc3C(=O)O)cc2Oc2ccccc2)cc1 | 3

biological target: T2, Beta-ketoacyl-[acyl-carrier-protein] synthase III (Staphylococcus aureus subsp. aureus Mu50, UniProt P68795); assay: Inhibitory concentration against Staphylococcus aureus beta-Ketoacyl-acyl carrier protein synthase III
T2 sequence (P68795 whole entry): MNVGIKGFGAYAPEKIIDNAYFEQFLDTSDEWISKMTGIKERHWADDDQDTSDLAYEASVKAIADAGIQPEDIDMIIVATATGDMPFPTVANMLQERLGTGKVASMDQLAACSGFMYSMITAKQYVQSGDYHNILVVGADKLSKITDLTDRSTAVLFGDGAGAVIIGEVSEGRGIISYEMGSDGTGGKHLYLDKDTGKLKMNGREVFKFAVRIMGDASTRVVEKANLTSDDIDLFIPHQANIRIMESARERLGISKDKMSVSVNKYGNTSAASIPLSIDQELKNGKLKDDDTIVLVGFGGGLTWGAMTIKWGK
In short: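 Coupled FabD/FabH radiometric assay, 100 µL final, pH 7.0: 100 mM sodium phosphate, 2 mM DTT, 1 mM MgCl2, 12.5 µM E. coli holo-ACP, 10 nM FabD, 20 nM S. aureus FabH (His-tagged or tagless, expressed in E. coli BL21(DE3)). FabD started with malonyl-CoA for 1 min. Acetyl-CoA plus [3H]acetyl-CoA, NADH and NADPH then added; FabH reaction 19 min. Stopped with TCA; pellet counted by liquid scintillation. DMSO ≤2% final.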

SMILES | IC50 [nM]
O=C(Nc1ccccc1C(=O)O)c1ccc(-c2ccccc2)c(Oc2ccccc2)c1 | 10000
CS(=O)(=O)c1ccc(-c2ccc(C(=O)Nc3ccccc3C(=O)O)cc2Oc2ccccc2)cc1 | 24000

test system: Escherichia coli; assay: Minimum inhibitory concentration against Escherichia coli TolC- mutant in presence of membrane permeablizing agent polymyxin B; format: functional

MIC [µg/mL] | SMILES
1.4 | O=C(Nc1ccccc1C(=O)O)c1ccc(-c2ccccc2)c(Oc2ccccc2)c1
0.7 | O=C(Nc1ccccc1C(=O)O)c1ccc(-c2ccc(C(F)(F)F)cc2)c(Oc2ccccc2)c1
2.8 | CC(C)c1cccc(-c2ccc(C(=O)Nc3ccccc3C(=O)O)cc2Oc2ccccc2)c1
0.7 | O=C(Nc1ccccc1C(=O)O)c1ccc(-c2ccc(F)cc2F)c(Oc2ccccc2)c1

SMILES | MIC [µg/mL]
CS(=O)(=O)c1ccc(-c2ccc(C(=O)Nc3ccccc3C(=O)O)cc2Oc2ccccc2)cc1 | 5.6

test system: Staphylococcus aureus; assay: Minimum inhibitory concentration against Staphylococcus aureus MRSA 703; format: functional

MIC [µg/mL] | SMILES
11.3 (≈ 27.6 µM) | O=C(Nc1ccccc1C(=O)O)c1ccc(-c2ccccc2)c(Oc2ccccc2)c1
5.6 (≈ 11.7 µM) | O=C(Nc1ccccc1C(=O)O)c1ccc(-c2ccc(C(F)(F)F)cc2)c(Oc2ccccc2)c1
5.6 (≈ 12.4 µM) | CC(C)c1cccc(-c2ccc(C(=O)Nc3ccccc3C(=O)O)cc2Oc2ccccc2)c1
5.6 (≈ 12.6 µM) | O=C(Nc1ccccc1C(=O)O)c1ccc(-c2ccc(F)cc2F)c(Oc2ccccc2)c1

SMILES | MIC [µg/mL]
CS(=O)(=O)c1ccc(-c2ccc(C(=O)Nc3ccccc3C(=O)O)cc2Oc2ccccc2)cc1 | 45 (≈ 92.3 µM)

biological target: T3, Beta-ketoacyl-[acyl-carrier-protein] synthase III (Haemophilus influenzae (strain ATCC 51907 / DSM 11121 / KW20 / Rd), UniProt P43711); assay: Inhibitory concentration against Haemophilus influenzae beta-Ketoacyl-acyl carrier protein synthase III
T3 sequence (P43711 whole entry): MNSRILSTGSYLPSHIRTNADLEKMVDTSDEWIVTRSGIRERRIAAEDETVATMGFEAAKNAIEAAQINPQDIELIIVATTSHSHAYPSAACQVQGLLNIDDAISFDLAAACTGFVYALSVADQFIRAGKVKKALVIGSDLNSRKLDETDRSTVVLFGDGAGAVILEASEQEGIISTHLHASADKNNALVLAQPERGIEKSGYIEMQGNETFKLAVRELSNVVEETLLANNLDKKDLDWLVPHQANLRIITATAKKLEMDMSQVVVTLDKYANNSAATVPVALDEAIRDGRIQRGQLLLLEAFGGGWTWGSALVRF
In short: (§1)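 Coupled FabD/FabH radiometric assay with His-tagged or tagless FabH expressed in E. coli BL21(DE3). The mix held 100 mM sodium phosphate pH 7.0, 2 mM DTT, 1 mM MgCl₂, 12.5 µM E. coli holo-ACP, 10 nM FabD and 3-5 nM FabH. Malonyl-CoA was added for 1 min, then acetyl-CoA plus [³H]acetyl-CoA, NADH and NADPH for 19 min. TCA-precipitated protein was counted by liquid scintillation; DMSO ≤2% final.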

SMILES | IC50 [nM]
O=C(Nc1ccccc1C(=O)O)c1ccc(-c2ccccc2)c(Oc2ccccc2)c1 | > 100000
CS(=O)(=O)c1ccc(-c2ccc(C(=O)Nc3ccccc3C(=O)O)cc2Oc2ccccc2)cc1 | > 100000

biological target: T4, Beta-ketoacyl-[acyl-carrier-protein] synthase III (Enterococcus faecalis (strain ATCC 700802 / V583), UniProt Q820T1); assay: Inhibitory concentration against Enterococcus faecalis beta-Ketoacyl-acyl carrier protein synthase III; in short: as §1
T4 sequence (Q820T1 whole entry): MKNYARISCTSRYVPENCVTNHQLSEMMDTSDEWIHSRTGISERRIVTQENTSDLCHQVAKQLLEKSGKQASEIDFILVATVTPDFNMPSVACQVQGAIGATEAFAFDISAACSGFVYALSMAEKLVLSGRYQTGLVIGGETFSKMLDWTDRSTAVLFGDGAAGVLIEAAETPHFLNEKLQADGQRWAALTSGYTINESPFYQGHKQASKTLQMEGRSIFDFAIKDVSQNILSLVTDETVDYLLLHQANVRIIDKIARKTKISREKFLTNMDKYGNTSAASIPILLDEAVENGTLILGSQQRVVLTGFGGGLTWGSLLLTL

IC50 [nM] | SMILES
56 | O=C(Nc1ccccc1C(=O)O)c1ccc(-c2ccccc2)c(Oc2ccccc2)c1
96 | O=C(Nc1ccccc1C(=O)O)c1ccc(-c2ccc(C(F)(F)F)cc2)c(Oc2ccccc2)c1
790 | CC(C)c1cccc(-c2ccc(C(=O)Nc3ccccc3C(=O)O)cc2Oc2ccccc2)c1
160 | O=C(Nc1ccccc1C(=O)O)c1ccc(-c2ccc(F)cc2F)c(Oc2ccccc2)c1

SMILES | IC50 [nM]
CS(=O)(=O)c1ccc(-c2ccc(C(=O)Nc3ccccc3C(=O)O)cc2Oc2ccccc2)cc1 | 28

test system: not listed separately; assay: Minimum inhibitory concentration against Enterococcus faecalis VRE 583; format: functional, Enterococcus faecalis V583

MIC [µg/mL] | SMILES
22 (≈ 53.7 µM) | O=C(Nc1ccccc1C(=O)O)c1ccc(-c2ccccc2)c(Oc2ccccc2)c1
5.6 (≈ 11.7 µM) | O=C(Nc1ccccc1C(=O)O)c1ccc(-c2ccc(C(F)(F)F)cc2)c(Oc2ccccc2)c1
5.6 (≈ 12.4 µM) | CC(C)c1cccc(-c2ccc(C(=O)Nc3ccccc3C(=O)O)cc2Oc2ccccc2)c1
11.3 (≈ 25.4 µM) | O=C(Nc1ccccc1C(=O)O)c1ccc(-c2ccc(F)cc2F)c(Oc2ccccc2)c1

SMILES | MIC [µg/mL]
CS(=O)(=O)c1ccc(-c2ccc(C(=O)Nc3ccccc3C(=O)O)cc2Oc2ccccc2)cc1 | > 45

Reference: ChEMBL document CHEMBL1140263, “Structure-based design, synthesis, and study of potent inhibitors of beta-ketoacyl-acyl carrier protein synthase III as potential antimicrobial agents” (J Med Chem, 2005)
